Screening results deposited in PubChem BioAssay by several laboratories.
CSN inh = blocks human CSN-mediated cullin deneddylation | AID 651999 | inhibition, % at 12.5 µM | actives 0.38% (n = 360,000) | Purified CSN, SCF-Nedd8-OG deneddylation, fluorescence polarization | Q92905;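 active means pattern-corrected inhibition above about 35%, with an unprinted fluorescence ratio check between 0.5 and 1.5, limit read from the data, passing the limit was not always enough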;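 further: 0% = enzyme with substrate and 100% = substrate without enzyme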
Target sequence (Q92905 whole entry, looked up, one chain of several): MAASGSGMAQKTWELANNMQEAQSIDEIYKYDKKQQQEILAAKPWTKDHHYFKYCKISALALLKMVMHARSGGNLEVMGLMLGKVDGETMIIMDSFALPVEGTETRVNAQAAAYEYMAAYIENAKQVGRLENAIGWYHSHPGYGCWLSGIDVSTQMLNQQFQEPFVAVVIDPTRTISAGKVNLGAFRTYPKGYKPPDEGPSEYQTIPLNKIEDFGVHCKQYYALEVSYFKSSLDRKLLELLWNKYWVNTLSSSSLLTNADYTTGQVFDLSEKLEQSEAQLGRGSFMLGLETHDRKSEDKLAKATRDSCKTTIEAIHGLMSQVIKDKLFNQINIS
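Test system: Human Csn5 produced in HEK293T cells | Compound: 12.5 µM single point | Times: 90 min, room temperature | Signal: Fluorescence polarization readout | Read-out basis: % inhibition of substrate cleavage by Csn5 | Controls: no-enzyme wells high, enzyme-with-substrate wells low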
HNF4A DNA FP = change in binding of human HNF4 alpha to DNA; P41235; HNF4a-FITC DNA binding, fluorescence polarization, 1 h; activity change, % at 10 µM; actives 0.3% (n = 360,000); AID 1224865; in the data active means activity change above about 30%, passing the limit was not always enough
TPT1 inh = inhibitors of Candida albicans tRNA 2'-phosphotransferase TPT1; inhibition, % at 5 µM; recombinant caTPT1, FP RNA substrate dephosphorylation; actives 0.81% (n = 300,000);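 active means inhibition above the mean of all tested compounds plus 3 SD, set per screening campaign, cut at about 24% in these data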;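 further: plate controls were DMSO alone for no effect and ferristatin control at 100 nM for full effect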
Rpn11 inh = blocks the human proteasome subunit Rpn11 | calls only at 20 µM | actives 0.59% (n = 360,000) | O00487 | human 26S proteasome, Ub4-pepOG fluorescence polarization; 20S core pre-blocked with epoxomicin | AID 588493;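 active means inhibition at 20 µM, scaled to each plate's controls, above about 33%, limit read from the data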
caTPT1 confirm = TPT1 (C. albicans) inhibition, confirmation | shares compounds with TPT1 inh | recombinant caTPT1, fluorescence polarization, RNase T1 coupled | inhibition, % at 5 µM | actives 74% (n = 2,400);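 active means inhibition above the primary screen limit, the mean inhibition of all tested compounds plus 3 SD, cut at about 25% in these data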
RNase T1 counter = blocks Aspergillus oryzae RNase T1, a TPT1 counter-screen; shares compounds with TPT1 inh; RNase T1 cleavage, fluorescence polarization, 1536-well; inhibition, % at 5 µM; actives 83% (n = 2,400);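 active means inhibition above the solvent-only control well mean plus 3 SD, limit set per screening run, cut at about 23% in these data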;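 further: plate controls were DMSO wells with enzyme for no effect and wells without RNase T1 for full effect; inhibitors block cleavage so intact labeled substrate keeps polarization high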
Target sequence (P00651 whole entry, looked up): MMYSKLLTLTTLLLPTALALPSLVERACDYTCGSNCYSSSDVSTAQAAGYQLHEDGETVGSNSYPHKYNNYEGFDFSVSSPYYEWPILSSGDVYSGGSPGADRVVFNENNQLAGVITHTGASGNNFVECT
* hit, by the source's call; i = inactive; x = no result given. Shown are actives, neighbours in structure and some others; about 1.5% of the full set was active somewhere.

SMILES	CSN inh	HNF4A DNA FP	TPT1 inh	Rpn11 inh	caTPT1 confirm	RNase T1 counter
O=C(/C=C/c1cccc(C(F)(F)F)c1)NNC(=O)c1ccncc1	-3	3	x	i	x	x
CCN1c2ccc(S(=O)(=O)N3CCOCC3)cc2N(Cc2ccc(OC)cc2)C1C (centres undefined)	2	4	32*	i	48*	59*
N=C1/C(=C\c2coc3ccccc3c2=O)C(=O)N=C2SC=CN12	-53	9	40*	x	34*	47*
O=C(O)c1ccccc1-c1ccc(/C=C/c2cc(C(F)(F)F)[nH]c(=O)n2)o1	-13	47	x	x	x	x
COc1ccc(/C=N/NC(=O)c2ccc(O)cc2)cc1CN1CCCc2ccccc21	-2	5	31*	i	40*	54*
CCOc1cccc(/C=C2\NC(=S)N(c3ccccc3)C2=O)c1O	-2	1	-1	i	x	x
COc1ccc(N2C(=O)[C@@H]3[C@H](C2=O)[C@H](C(C)=O)N2c4ccccc4C=C[C@@H]32)cc1	4	14	23	i	x	x
Cc1ccc2nc(SCC(=O)Nc3ccc4sc(C)nc4c3)c(C#N)cc2c1	0	3	25*	i	6	10
CC1CCN(CCc2nc3cc(NC(=O)C(C)C)ccc3n2C)CC1	-2	2	0	i	x	x
COc1ccc(C(CC(=O)N2CCCCC2)c2c(OC)cc(OC)c3c(-c4ccccc4)cc(=O)oc23)cc1 (centres undefined)	26	-18	-1	i	x	x
N#C/C(=C\N1CCN(Cc2ccc3c(c2)OCO3)CC1)c1nc2ccccc2s1	18	30*	52*	x	58*	66*
O=C(O)c1ccc(N2CCCCCC2)c(N2C(=O)c3ccccc3C2=O)c1	-3	0	-6	i	x	x
COc1ccc(OCC(=O)N/N=C(\C)c2cc3ccccc3o2)cc1	3	2	27*	i	24	35*
CCN(CC)c1ccc(C=N/C(C#N)=C(\N)C#N)cc1	28	28	83*	x	116*	121*
CC(=O)N1N=C(c2ccccc2)CC1c1cn(Cc2ccccc2)c2ccccc12 (centres undefined)	1	-1	2	i	x	x
CCOC(=O)c1c(NC(=O)CSc2nnc(C)s2)sc2c1CCN(C)C2	43*	73*	98*	x	97*	103*
CCC(C(=O)n1cccc1C#N)c1ccccc1C (centres undefined)	0	4	x	i	x	x
O=C1/C(=C\c2cccs2)Sc2ccc3ccccc3c21	16	20	80*	i	84*	96*
Cn1cc(/C=C2\SC(=S)N(NC(=O)c3cccc(Cl)c3)C2=O)c2ccccc21	10	-26	x	x	x	x
CCOC(=O)c1c(CC(C)C)csc1/N=C/C1C(=O)CCCC1=O	17	3	126*	i	15	20
Cc1ccc(C)c(S(=O)(=O)NCCC(=O)N2CCCC(C(N)=O)C2)c1 (centres undefined)	2	-4	x	i	x	x
COC(=O)CN1C(=O)S/C(=C/c2ccc(N3CCCCC3)o2)C1=O	-68	-38	181*	x	191*	170*
COc1ccc(NS(=O)(=O)c2cc(NC(=O)c3ccc(=O)[nH]n3)ccc2C)cc1	-2	-1	x	i	x	x
CCOC(=O)C1(C)CCCCCN1C(=O)c1ccc(Cl)nc1 (centres undefined)	-4	-1	x	i	x	x
CCN(CC)c1ccc(C=C2C(=O)OC3(CCCC3)OC2=O)cc1	10	0	29*	i	140*	142*
SMILES	CSN inh	HNF4A DNA FP	TPT1 inh	Rpn11 inh	caTPT1 confirm	RNase T1 counter
CC1(C)Cc2cccc(OCC(=O)Nc3ccccc3C(F)(F)F)c2O1	4	40*	1	i	x	x
O=C1CC(=O)N(CCNc2ncc(C(F)(F)F)cc2Cl)C(=O)N1	79	17	38*	i	23	39*
Cc1cccc(N2CC(C(=O)NCC3COc4ccccc4O3)CC2=O)c1C (centres undefined)	-1	-2	x	i	x	x
COCOCCn1cc(CN2CCS(=O)(=O)N(Cc3ccc(-c4ccc(OC)cc4)cc3)C(C)C2=O)nn1 (centres undefined)	3	6	x	i	x	x
CC(=O)c1cccc(NS(=O)(=O)c2ccc(-c3cnc(C4CC4)o3)cc2)c1	-2	1	28*	i	7	9
Cc1nc(SCc2nc3ccc(Cl)cc3[nH]2)c2oc3ccccc3c2n1	2	6	x	i	x	x
COc1cc(OC)c(OC)cc1/C=C1\Oc2cc(OCC(=O)N3Cc4ccccc4C[C@H]3C(=O)O)ccc2C1=O	92	61*	73*	x	81*	85*
N#Cc1ccc(-c2ccc(F)cc2)nc1SCC(=O)Nc1sc2c(c1C#N)CCC2	8	6	26*	i	x	x
Nc1c2c(=O)[nH]c(O)cc2nn1-c1ccccc1	-1	-4	x	i	x	x
O=C(NC1CC1)c1ccc2nc([C@@H]3O[C@H](CO)[C@H](O)[C@H](O)[C@H]3O)[nH]c2c1	2	0	x	i	x	x
O=C(Cc1ccccc1)NN1C(=O)/C(=C/c2ccc(C(=O)O)cc2)SC1=S	-1	0	1	i	x	x
Cc1ccc(C(=O)N/C(=C\c2ccc(-c3ccc([N+](=O)[O-])cc3)o2)C(=O)NC2CCS(=O)(=O)C2)cc1 (centres undefined)	31	26	47*	x	58*	71*
CC(=O)N(/N=C1\Sc2ccccc2C1=O)c1ccc(C)cc1C	7	7	-8	i	x	x
O=C(COC(=O)CCN1C(=O)/C(=C\C=C\c2ccccc2)SC1=S)Nc1cc(F)ccc1F	8	22	28*	x	33*	42*
CN1CCc2c(sc(/N=C/c3ccco3)c2C(N)=O)C1	6	2	0	i	x	x
CCOC(=O)/C(=C\C=C1/Sc2cc(OCC)c(OCC)cc2N1CC)C(C)=O	-37	-90	147*	x	123*	123*
O=[N+]([O-])c1cc(Br)ccc1C[n+]1ccccc1	-3	2	x	i	x	x
COc1cc2cc(/C=C/C(=O)c3ccco3)c(Cl)nc2cc1OC	23	16	33*	x	47*	56*
O=C1CCCC/C1=C\Nc1ccc(S(=O)(=O)Nc2cnc3ccccc3n2)cc1	8	10	55*	x	33*	45*
O=C(NC1CCN(C(=O)c2cccc([N+](=O)[O-])c2)CC1)c1ccccc1	3	4	-4	i	x	x
COCCn1c(-c2ccco2)nc2nc3ccccc3nc21	19	-1	4	i	x	x
Cc1ccc2c(c1)/C(=C/c1ccc(F)cc1)C(=O)N2	4	-3	1	i	x	x
CC1CCCCN1c1cc(C#N)c(C#N)cc1[N+](=O)[O-] (centres undefined)	-1	-1	-5	i	x	x
CNC(=O)c1[nH]cnc1C(=O)Nc1ccccn1	-3	2	94*	i	4	8
CCOC(=O)c1c(NC(=S)Nc2ccc(OCC)cc2)sc2c1CCN(C)C2	11	11	48*	i	53*	64*
COc1ccc(/C=N/n2cnc3c([nH]c4ccc(C)cc43)c2=O)cc1CN1CCCC1	6	7	-3	i	x	x
